Consider 25 compounds from PMC3081996 (Bioorganic & medicinal chemistry letters, 2010).

Each structure is given as a SMILES string. “Also recorded” adds a separate entry of the source. Where only a bound is given, the exact number is not on record here.

What all share (format): biochemical
Experiment [1] addresses T1, human TG2 (Homo sapiens, UniProt P21980).
T1 sequence (P21980 1-687): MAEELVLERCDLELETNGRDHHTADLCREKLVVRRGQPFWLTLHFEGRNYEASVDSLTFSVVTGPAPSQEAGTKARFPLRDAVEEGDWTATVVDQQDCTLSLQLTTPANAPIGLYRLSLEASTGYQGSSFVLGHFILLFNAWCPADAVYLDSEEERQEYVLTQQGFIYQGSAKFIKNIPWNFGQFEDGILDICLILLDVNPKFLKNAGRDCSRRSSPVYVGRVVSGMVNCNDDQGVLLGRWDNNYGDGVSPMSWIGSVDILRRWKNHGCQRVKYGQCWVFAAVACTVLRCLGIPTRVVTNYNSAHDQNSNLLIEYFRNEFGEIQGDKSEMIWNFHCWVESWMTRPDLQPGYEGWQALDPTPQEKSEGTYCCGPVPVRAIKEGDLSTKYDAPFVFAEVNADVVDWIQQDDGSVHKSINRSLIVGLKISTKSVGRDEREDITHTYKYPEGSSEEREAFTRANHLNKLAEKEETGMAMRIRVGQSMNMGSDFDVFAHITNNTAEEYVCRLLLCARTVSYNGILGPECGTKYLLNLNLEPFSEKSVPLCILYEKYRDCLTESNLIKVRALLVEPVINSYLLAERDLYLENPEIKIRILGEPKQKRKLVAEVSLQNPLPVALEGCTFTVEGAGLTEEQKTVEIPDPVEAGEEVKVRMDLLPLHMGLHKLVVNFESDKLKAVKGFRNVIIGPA
The experiment is described as follows: preliminary screening of isatins as TG2 inhibitors. Summed up: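 Coupled GDH assay of TG2-catalysed deamidation of the substrate ZQG, with human TG2 at 0.5 µM. Inhibition by isatin-derived test compounds is read as IC50.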

For experiment [2], the target named is T1, human TG2. The experiment is described as follows: GDH-coupled deamidation assay with Cbz-Gln-Gly. As to conditions: for GDH-coupled assay α (ratio Ki’/Ki): Table 4, [TG2] = 0.5 µM, mixed inhibition model.
In experiment [3] the target is T1, human TG2. The experiment can be described thus: direct fluorometric assay. As to conditions: for partial inhibition activity (in words): fluorometric assay; for Fluorescent assay α (ratio Ki’/Ki): Table 4, [TG2] = 15 nM, mixed inhibition model; for binding character in mixed inhibition model (in words): compounds that did not exhibit partial inhibition. Summed up: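 Direct fluorometric assay following release of 7-hydroxycoumarin from an ester substrate by human TG2 at 15 nM. Ki and Ki' are fitted to a mixed inhibition model, with α = Ki'/Ki. A larger α means more competitive inhibition, α = 1 means simple non-competitive, and α < 1 means increasingly uncompetitive.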

Compound `O=C1Nc2ccc(Br)cc2C1=O` [5-bromo] returned an IC50 against human TG2 [1] of 65 to 450 µM.

For `O=C1C(=O)N(CN2C(=O)C(=O)c3ccccc32)c2ccccc21` [Compound 6], on human TG2 [2] (GDH-coupled assay), the “TG2 inhibitory activity (in words)” value is on record as “active”.

On human TG2 [1], `O=C1Nc2ccc(Cl)cc2C1=O` [5-chloro] registered an IC50 of 65 to 450 µM.

Consider `CN1C(=O)/C(=C/C(=O)c2cccnc2)c2c(Cl)cccc21` [Compound 28], for which, on human TG2 [2], the “GDH-coupled assay α (ratio Ki’/Ki)” value is on record as > 100.

As to `Nc1ccc(C(=O)/C=C2/C(=O)Nc3cccc(Cl)c32)cc1` [Compound 27], the “partial inhibition activity (in words)” value on human TG2 [3] is given as “partial inhibition activity”.

Take `O=C1Nc2c(Cl)cccc2/C1=C\C(=O)c1cccnc1` [Compound 48]: on human TG2 [3], the “partial inhibition activity (in words)” value is “partial inhibition activity”.

`Cc1cc(C)c(CN2C(=O)C(=O)c3ccccc32)cc1CN1C(=O)C(=O)c2ccccc21` [Compound 4]: the “TG2 inhibitory activity (in words)” value on human TG2 [2] (GDH-coupled assay) is recorded as “active”.

As to `O=C1Nc2ccccc2/C1=C1/Nc2ccccc2C1=O` [Compound 7, indirubin], at human TG2 [2] (GDH-coupled assay), the “TG2 inhibitory activity (in words)” value is “inactive”.

Turning to `O=C1Nc2cc(Cl)ccc2/C1=C\C(=O)c1cccnc1` [Compound 46], at human TG2 [2] (GDH-coupled assay), the “TG2 inhibitory activity (in words)” value is given as “nearly as potent as compound 16” and the “mode of inhibition (Lineweaver-Burk analysis)” value is on record as “non-competitive, allosteric mode of action; also recorded: non-competitive inhibitory character”. The “GDH-coupled assay α (ratio Ki’/Ki)” value at human TG2 [2] is given as 0.86.

With `O=C1Nc2cccc(Cl)c2/C1=C\C(=O)c1cccnc1` [Compound 16], the “GDH-coupled assay α (ratio Ki’/Ki)” value at human TG2 [2] is reported as > 100.

Consider `O=C1Nc2ccccc2/C1=C1\C(=O)Nc2ccccc21` [Compound 8, isoindigotin], for which the “TG2 inhibitory activity (in words)” value at human TG2 [2] (GDH-coupled assay) is “promising inhibitors”.

Take `O=C1Nc2cccc(Cl)c2/C1=C\C(=O)c1ccccc1` [Compound 20]: on human TG2 [2], the “GDH-coupled assay α (ratio Ki’/Ki)” value is > 100.

For the compound `CC(=O)/C=C1/C(=O)Nc2cccc(Cl)c21` [Compound 10], the “GDH-coupled assay α (ratio Ki’/Ki)” value at human TG2 [2] is > 100.

Take `CC(=O)/C=C1/C(=O)Nc2ccc(Cl)cc21` [Compound 11]: the “GDH-coupled assay α (ratio Ki’/Ki)” value on human TG2 [2] is reported as > 100.

Turning to `O=C1Nc2cccc(Cl)c2/C1=C\C(=O)c1ccc(Cl)cc1` [Compound 22], the “partial inhibition activity (in words)” value at human TG2 [3] is “partial inhibition activity”.

With `CC(=O)/C=C1/C(=O)Nc2ccccc21` [Compound 9], the “TG2 inhibitory activity (in words)” value on human TG2 [2] (GDH-coupled assay) was “promising inhibitors”.

On human TG2 [1], `O=C1Nc2c(F)cc(F)cc2C1=O` [5,7-difluoroisatin] displayed a half-maximal inhibitory concentration (IC50) of 65 to 450 µM.

For the compound `O=C1Nc2cccc(Br)c2/C1=C\C(=O)c1cccnc1` [Compound 41], the “TG2 inhibitory activity (in words)” value at human TG2 [2] (GDH-coupled assay) is listed as “sub-micromolar inhibitor”. Besides, the “GDH-coupled assay α (ratio Ki’/Ki)” value on human TG2 [2] was > 100. Further, at human TG2 [3], the “Fluorescent assay α (ratio Ki’/Ki)” value turned out to be 2.6 and the “binding character in mixed inhibition model (in words)” value is “non-competitive binding character”.

Consider `CC(=O)/C=C1/C(=O)Nc2cc(F)ccc21` [Compound 12], for which the “GDH-coupled assay α (ratio Ki’/Ki)” value at human TG2 [2] is > 100.

As to `COc1ccncc1C(=O)/C=C1/C(=O)Nc2cccc(Cl)c21` [Compound 19], the “partial inhibition activity (in words)” value at human TG2 [3] is “partial inhibition activity”.

Take `O=C(/C=C1/C(=O)N(Cc2ccccc2)c2cccc(Cl)c21)c1cccnc1` [Compound 33]: the “GDH-coupled assay α (ratio Ki’/Ki)” value on human TG2 [2] amounted to 1.8. On human TG2 [3], the “Fluorescent assay α (ratio Ki’/Ki)” value is reported as 3.6 and the “binding character in mixed inhibition model (in words)” value is listed as “non-competitive binding character”.

In the case of `O=C1Nc2cc(Br)ccc2/C1=C\C(=O)c1cccnc1` [Compound 47], the “TG2 inhibitory activity (in words)” value at human TG2 [2] (GDH-coupled assay) is “nearly as potent as compound 16”. In addition, the “partial inhibition activity (in words)” value on human TG2 [3] is “partial inhibition activity”.

`O=C1Nc2ccccc2/C1=C\C(=O)c1cccnc1` [Compound 40]: at human TG2 [2] (GDH-coupled assay IC50), the “loss in potency relative to compound 16” value is reported as > 20 fold. For the same compound, the “GDH-coupled assay α (ratio Ki’/Ki)” value at human TG2 [2] was > 100.

`O=C1Nc2ccc(I)cc2C1=O` [5-iodo] displayed an IC50 against human TG2 [1] of 65 to 450 µM.

As to `O=C1Nc2ccc(Br)cc2/C1=C\C(=O)c1cccnc1` [Compound 43], the “GDH-coupled assay α (ratio Ki’/Ki)” value on human TG2 [2] is recorded as > 100. Moreover, at human TG2 [3], the “Fluorescent assay α (ratio Ki’/Ki)” value is 4.4 and the “binding character in mixed inhibition model (in words)” value was “non-competitive binding character”.
